Results as given in PubChem BioAssay AID720543 (The Scripps Research Institute Molecular Screening Center, 2013).
Out of some 370,000 compounds screened, about 2,000 (0.54%) were called active. This is one part of a sample in which actives are shown more often than they occur. Unmarked numbers belong to inactive results.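 The calls were made as follows: active = inhibition exceeding the mean over every tested compound plus 3 SD (cut at about 30% in these data); inactive = the rest.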

Target: (Lyso)-N-acylphosphatidylethanolamine lipase (Mus musculus) (UniProt Q8VD66)
Assay: ABHD4 inhibitors, primary screen, biochemical, fluorescence polarization, mouse (AID 720543);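 also: 0% = plate median of compound wells and 100% = S159A mutant with DMSO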
Conditions: purified mABHD4, FP-Rh probe fluorescence polarization; at 8.92 µM; active compounds read high
Procedure, shortened: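 Test system: mABHD4 protein; Read-out basis: % inhibition; Incubation: 45 min + 60 min at 25 °C; Repeats: single replicate; Technique: fluorescence polarization with parallel and perpendicular emission, 525/598 nm; Compound: 8.92 µM, single dose; Benchmarks: full inhibition S159A mutant plus DMSO, zero as sample-well median.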

(Lyso)-N-acylphosphatidylethanolamine lipase (Mus musculus), sequence (Q8VD66 whole entry, looked up): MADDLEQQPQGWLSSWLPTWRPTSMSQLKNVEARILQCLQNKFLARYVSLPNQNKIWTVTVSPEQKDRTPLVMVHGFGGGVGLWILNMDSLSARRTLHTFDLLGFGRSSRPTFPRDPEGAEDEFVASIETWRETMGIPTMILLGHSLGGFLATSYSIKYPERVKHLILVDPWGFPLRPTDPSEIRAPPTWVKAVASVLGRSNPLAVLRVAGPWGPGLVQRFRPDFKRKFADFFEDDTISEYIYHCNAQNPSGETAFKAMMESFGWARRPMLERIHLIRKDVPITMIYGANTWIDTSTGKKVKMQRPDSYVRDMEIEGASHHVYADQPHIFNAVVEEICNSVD

Compared with `Cc1cc(C)c2nc3nc(C)cc(C)c3c(N)c2c1`, `Cc1cc(=O)n2[nH]c(-c3sccc3-n3c(C)ccc3C)cc2n1` is higher in inhibition: -1.05% for the first, 16.4% for the second.

Going from `Cc1sc2nc(SCC(=O)c3ccc(O)c(O)c3)n(Cc3ccco3)c(=O)c2c1C` to `CCOC(=O)c1cc(-c2sc(NC(=O)c3ccccc3)nc2C)n(-c2ccc(Br)cc2)n1`, the inhibition falls from 4.55% to 1.18%.

Compared with `COCCCNC(=O)C[C@H]1C[C@@]2(C(=O)OC)C(=C[C@H](C(C)(C)C)O[C@@H]2C)N(Cc2ccc3c(c2)OCO3)C1=O`, `CCOC(=O)[C@]12CCCC=C1N(Cc1ccc(OC)cc1)C(=O)[C@@H]2CC(=O)N1CCOCC1` is higher in inhibition: 1.21% for the first, 5.88% for the second.

First: Cc1ccc2c(C(=O)CN3CCCC3)c(C)[nH]c2c1
Second: Cc1ccc(CN2CCCCC(NC(=O)C3CCCCC3)C2=O)cc1 (stereo unspecified)
The inhibition of the first is higher: 0.49% for the first, -4.62% for the second.

Going from `Cc1ccc(Nc2ccccc2N)cc1` to `O=c1cnnc(Nc2ccccc2)[nH]1`, the inhibition falls from 28.9% to 4.6%.

First: CCCc1ccc(C(O)c2ncc(-c3cccc(OC)c3)[nH]2)cc1 (stereo unspecified)
Second: COc1ccc(C(=O)NC(=S)N2CCCCC2c2cccnc2)cc1OC (stereo unspecified)
The inhibition of the first is lower: -9.64% for the first, -3.67% for the second.

First: COC(=O)C1CN(CC(C)C)CCS(=O)(=O)N1Cc1ccc(C)cc1 (stereo unspecified)
Second: COC(=O)C1CN(CC(C)C)CCS(=O)(=O)N1Cc1ccc(F)cc1 (stereo unspecified)
The inhibition of the first is higher: 2.37% for the first, 0.68% for the second.

Compared with `CCC(=O)c1c(CC)c2n3c1=CC[C@H]3CC(Br)C=2` (stereo partly specified), `Cc1cc(C)n2ncc(C(=O)Nc3ccc4c(c3)OCCO4)c2n1` is lower in inhibition: 3.54% for the first, 1.04% for the second.

Going from `O=C(N/N=C/c1cccc([N+](=O)[O-])c1)C1CC(=O)N(c2ccc(Br)cc2)C1` (stereo unspecified) to `Cc1c(NC(=O)C(=O)N/N=C/c2cccs2)c(=O)n(-c2ccccc2)n1C`, the inhibition rises from -2.95% to 3.46%.

Going from `Cc1cc(C(=O)COc2ccccc2[N+](=O)[O-])c(C)n1-c1cccc(S(=O)(=O)N2CCOCC2)c1` to `O=C(c1ccc2c(c1)N(Cc1ccc(F)cc1)C(=O)CS2)N1CCOCC1`, the inhibition falls from -5.94% to -7.7%.

Going from `O=C1CC(c2ccc3c(c2)OCO3)N=C2N(CC3CC3)C/C(=C/c3ccccc3)N12` (stereo unspecified) to `CN1C[C@]2(C=C3CCCCC3n3c(=O)n(-c4ccccc4)c(=O)n32)N=C1NC(=O)c1ccccc1` (stereo partly specified), the inhibition falls from 5.86% to 0.57%.

Going from `COc1cccc(CNC(=O)[C@H]2CCCN2C(=O)[C@H]2CCCN2C(=O)c2cc(F)cc(F)c2)c1` to `COc1cc(C(=S)NC2CCCCC2)ccc1O`, the inhibition falls from 1.83% to 0.73%.

Compared with `O=[N+]([O-])/C=C/c1ccc2c(ccn2Cc2ccccc2)c1`, `O=S(=O)(/N=C(/Nc1ccccc1)c1ccccc1)c1cccs1` is higher in inhibition: -15% for the first, 1.09% for the second.

With `Nc1ccc(Nc2ccccc2)cc1` the inhibition was 46.5% (active).
In the case of `CN1c2ccc(C=O)c3c(C=O)ccc(c23)N(C)C1(C)C`, the inhibition was 64.5% (active).
`Cc1cc(C(=O)N/N=C/c2ccc(O)c([N+](=O)[O-])c2)c(C)n1-c1ccc(F)cc1` was tested, and the inhibition was 37.5% (active).
For `O=C(O)c1ccc(N/N=C/c2cn(-c3ccccc3)nc2-c2cccs2)cc1`, the inhibition was 34.6% (active).
`COc1cc(C(=O)Nn2c(O)c(C3=c4ccccc4=NC3=O)sc2=S)ccc1O` was tested, and the inhibition was 57.7% (active).
